In ChEMBL document CHEMBL4706580, “4-Amino-1,2,4-triazole-3-thione-derived Schiff bases as metallo-β-lactamase inhibitors” (Eur J Med Chem, 2020):
pIC50, pKi: −log10 of the molar value. Active and inactive are the calls of the source. No cut-off for these calls is given here.

Assays:
[1] = test system: Escherichia coli; test: Synergistic antibacterial activity against NDM-1 producing Escherichia coli assessed as MIC of ceftazidime at 32 ug/ml by broth microdilution method; format: functional; conditions: dose 32 µg/ml
[2] = Inhibition of beta-lactamase L1 (unknown origin) expressed in Escherichia coli BL21(DE3) using nitrocefin as substrate by measuring substrate hydrolysis preincubated for 30 mins by spectrophotometric analysis
Summary of the method: (§1)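 Enzyme 0.2–0.8 nM in 25 mM HEPES pH 7.5 with 50 μM ZnCl2 final, pre-incubated 30 min at 21 °C with inhibitor (100 μM screen). Nitrocefin 100 μM final, read at 482 nm, 30 °C. Residual activity vs three uninhibited samples; Ki (1–100 μM inhibitor) from Hanes linearization, competitive model. Triplicate.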

[3] = test system: Escherichia coli; test: Synergistic antibacterial activity against NDM-1 producing Escherichia coli assessed as MIC of meropenem at 32 ug/ml by broth microdilution method; format: functional; conditions: dose 32 µg/ml
[4] = test system: Escherichia coli; test: Synergistic antibacterial activity against NDM-1 producing Escherichia coli assessed as MIC of imipenem at 32 ug/ml by broth microdilution method; format: functional; conditions: dose 32 µg/ml
[5] = Inhibition of beta-lactamase VIM-2 (unknown origin) expressed in Escherichia coli LZ2310 assessed as potentiation of cefoxitin antibacterial activity by measuring cefoxitin induced diameter of inhibition zone at 80 uM incubated for 18 hrs by disk diffusion method (reference value: 14 mm)
Summary of the method: (§2)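 Efflux-deficient E. coli LZ2310 (NorE, MdfA, AcrA knocked out) carrying pLB-II with the cloned MBL gene. Mueller-Hinton, CLSI disk diffusion; antibiotic disks (30 µg cefoxitin for VIM-2, 10 µg ampicillin for VIM-4, 30 µg ceftazidime for NDM-1/IMP-1) loaded with inhibitor in DMSO (≤15 µL). Zone diameter after 18 h, 35 ± 1 °C; DMSO and 220 µg EDTA controls. Triplicate.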

[6] = Inhibition of beta-lactamase VIM2 (unknown origin) expressed in Escherichia coli BL21(DE3) using imipenem as substrate by measuring substrate hydrolysis by spectrophotometric analysis
Summary of the method: (§3)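 Purified enzyme (overproduced in E. coli BL21(DE3), pET-9a; ion-exchange and gel filtration), 1-70 nM final. Reporter substrate 150 μM imipenem, read at 300 nm, 30 °C, 50 mM HEPES pH 7.5. Single-point screen at 100 or 200 μM; Ki from v0/vi vs [I] (0.5–1,000 μM final) assuming competitive inhibition, or Dixon plot. Triplicate.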

[7] = test system: Escherichia coli; test: Antibacterial activity against NDM-1 producing Escherichia coli in presence of colistin by broth microdilution method.; format: functional
[8] = Inhibition of beta-lactamase IMP-1 (unknown origin) expressed in Escherichia coli BL21(DE3) using imipenem as substrate by measuring substrate hydrolysis by spectrophotometric analysis; summary of the method: as §3
[9] = test system: Escherichia coli; test: Synergistic antibacterial activity against NDM-1 producing Escherichia coli assessed ass MIC of ceftazidime/avibactam at 32 ug/ml by broth microdilution method; format: functional; conditions: dose 32 µg/ml
Summary of the method: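 MIC of ceftazidime-avibactam (avibactam fixed at 4 µg/mL) by CLSI broth microdilution in Mueller-Hinton broth. Used the NDM-1-producing multidrug-resistant E. coli clinical isolate SI-001M at 5 × 10⁴ CFU/well, with and without inhibitor at a fixed 32 µg/ml. No colistin added. Triplicate determinations.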

[10] = Inhibition of beta-lactamase NDM1 (unknown origin) expressed in Escherichia coli BL21(DE3) using cefotaxime/nitrocefin as substrate by measuring substrate hydrolysis by spectrophotometric analysis
Summary of the method: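 His-tagged enzyme from E. coli BL21(DE3) pET-15b, affinity-purified, 1-70 nM final. Reporter substrate 120 μM cefotaxime (260 nm) or 100 μM nitrocefin (482 nm), 30 °C, 50 mM HEPES pH 7.5. Inhibitor 0.5–1,000 μM final; competitive Ki from v0/vi vs [I] slope or Dixon plot. Triplicate.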

[11] = Inhibition of beta-lactamase VIM4 (unknown origin) expressed in Escherichia coli BL21(DE3) using imipenem as substrate by measuring substrate hydrolysis by spectrophotometric analysis; summary of the method: as §3
[12] = Inhibition of beta-lactamase NDM-1 (unknown origin) expressed in Escherichia coli LZ2310 assessed as potentiation of ceftazidime antibacterial activity by measuring ceftazidime induced diameter of inhibition zone at 80 uM incubated for 18 hrs by disk diffusion method (reference value: 15 mm); summary of the method: as §2
[13] = Inhibition of beta-lactamase IMP-1 (unknown origin) expressed in Escherichia coli LZ2310 assessed as potentiation of ceftazidime antibacterial activity by measuring ceftazidime induced diameter of inhibition zone at 40 uM incubated for 18 hrs by disk diffusion method (reference value: 9 mm); summary of the method: as §2
[14] = target: Hydroxyacylglutathione hydrolase (Homo sapiens); test: Inhibition of human Glyoxalase II expressed in Escherichia coli BL21 (DE3)
[15] = Inhibition of beta-lactamase CphA (unknown origin) expressed in Escherichia coli BL21(DE3) using imipenem as substrate by measuring substrate hydrolysis by spectrophotometric analysis
Summary of the method: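 Enzyme 0.2–0.8 nM in 15 mM cacodylate pH 6.5, no added zinc, pre-incubated 30 min at 21 °C with inhibitor (100 μM screen). Imipenem substrate added from 10 mM stock; hydrolysis at 300 nm, 30 °C. Residual activity vs three uninhibited samples; Ki (1–100 μM inhibitor) by Hanes linearization, competitive model. Triplicate.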

[16] = Inhibition of beta-lactamase NDM-1 (unknown origin) expressed in Escherichia coli LZ2310 assessed as potentiation of ceftazidime antibacterial activity by measuring ceftazidime induced diameter of inhibition zone at 40 uM incubated for 18 hrs by disk diffusion method (reference value: 15 mm); summary of the method: as §2
[17] = Inhibition of beta-lactamase VIM-2 (unknown origin) expressed in Escherichia coli LZ2310 assessed as potentiation of cefoxitin antibacterial activity by measuring cefoxitin induced diameter of inhibition zone at 120 uM incubated for 18 hrs by disk diffusion method (reference value: 14 mm); summary of the method: as §2
[18] = Inhibition of beta-lactamase VIM-2 (unknown origin) expressed in Escherichia coli LZ2310 assessed as potentiation of cefoxitin antibacterial activity by measuring cefoxitin induced diameter of inhibition zone at 40 uM incubated for 18 hrs by disk diffusion method (reference value: 14 mm); summary of the method: as §2
[19] = Inhibition of beta-lactamase VIM-2 (unknown origin) expressed in Escherichia coli XL-1 assessed as potentiation of cefoxitin antibacterial activity by measuring cefoxitin induced diameter of inhibition zone at 120 uM incubated for 18 hrs by disk diffusion method (reference value: 8 mm)
Summary of the method: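 Wild-type efflux E. coli XL-1 Blue transformed with pLB-II-VIM-2. Mueller-Hinton disk diffusion per CLSI, 30 µg cefoxitin disks loaded with inhibitor dissolved in DMSO (≤15 µL). Growth-inhibition zone measured after 18 h at 35 ± 1 °C; DMSO negative and 220 µg EDTA positive controls. Triplicate.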

[20] = Inhibition of beta-lactamase VIM2 (unknown origin) expressed in Escherichia coli BL21(DE3) using imipenem as substrate by measuring substrate hydrolysis at 100 uM by spectrophotometric analysis; summary of the method: as §3
[21] = Inhibition of beta-lactamase L1 (unknown origin) expressed in Escherichia coli BL21(DE3) using nitrocefin as substrate by measuring substrate hydrolysis at 100 uM preincubated for 30 mins by spectrophotometric analysis; summary of the method: as §1
[22] = Inhibition of beta-lactamase NDM1 (unknown origin) expressed in Escherichia coli BL21(DE3) using cefotaxime/nitrocefin as substrate by measuring substrate hydrolysis at 200 uM by spectrophotometric analysis
[23] = Inhibition of beta-lactamase NDM1 (unknown origin) expressed in Escherichia coli BL21(DE3) using cefotaxime/nitrocefin as substrate by measuring substrate hydrolysis at 100 uM by spectrophotometric analysis
[24] = Inhibition of beta-lactamase IMP-1 (unknown origin) expressed in Escherichia coli LZ2310 assessed as potentiation of ceftazidime antibacterial activity by measuring ceftazidime induced diameter of inhibition zone at 80 uM incubated for 18 hrs by disk diffusion method (reference value: 9 mm); summary of the method: as §2
[25] = Inhibition of beta-lactamase VIM4 (unknown origin) expressed in Escherichia coli BL21(DE3) using imipenem as substrate by measuring substrate hydrolysis at 100 uM by spectrophotometric analysis; summary of the method: as §3
[26] = Inhibition of beta-lactamase VIM2 (unknown origin) expressed in Escherichia coli BL21(DE3) using imipenem as substrate by measuring substrate hydrolysis at 200 uM by spectrophotometric analysis; summary of the method: as §3

Row | SMILES | MIC [1] [µg/mL] | pKi [2] | MIC [3] [µg/mL] | MIC [4] [µg/mL] | pKi [6] | MIC [7] [µg/mL] | pKi [8] | MIC [9] [µg/mL] | pKi [10] | pKi [11] | inhibition zone (IZ) [13] [mm] | pKi [15] | inhibition [20] | inhibition [21] [%] | further results
1 | O=C(O)c1ccccc1/C=N/n1c(-c2ccc(-c3ccccc3)cc2)n[nH]c1=S | > 256 | 6.05 | 32 | 8 | 5.60 | > 256 | 4.49 | > 256 | 5.89 | 5.40 | – | – | – | – | inhibition zone (IZ) [5]: 15 mm; inhibition zone (IZ) [12]: 15 mm
2 | O=C(O)c1ccccc1/C=N/n1c(Cc2ccc3ccccc3c2)n[nH]c1=S | > 256 | 6.30 | 64 | 8 | 5.62 | > 256 | 4.46 | > 256 | 5.77 | 5.30 | 9 | 4.82 | – | – | pIC50 [14]: 4.52; inhibition zone (IZ) [16]: 15 mm; inhibition zone (IZ) [17]: 16 mm; inhibition zone (IZ) [18]: 14 mm
3 | Oc1ccc(/C=N/n2c(-c3cccc(C(F)(F)F)c3)n[nH]c2=S)c(O)c1 | – | – | – | – | – | – | 4.18 | – | 4.49 | 5.46 | – | – | 53% | 15 | inhibition zone (IZ) [19]: 12 mm
4 | Cc1ccccc1-c1n[nH]c(=S)n1/N=C/c1cc([N+](=O)[O-])ccc1O | – | – | – | – | – | – | 4.96 | – | – | – | 9 | 5.52 | inactive | 61 | inhibition [22]: inactive; inhibition [23]: inactive; inhibition zone (IZ) [24]: 13 mm; inhibition [25]: 44%; inhibition [26]: inactive
